Laboratory results: ChEMBL document CHEMBL1125363, “Novel piperidine sigma receptor ligands as potential antipsychotic drugs” (J Med Chem, 1992)

Tests used:
D(2) dopamine receptor = D(2) dopamine receptor (Mus musculus, UniProt P61168); experiment: In vitro binding affinity towards dopamine receptor D2
[1] = molecular target: Serotonin 2 (5-HT2) receptor (Mus musculus, UniProt Q02152+P34968+P35363); experiment: In vitro binding affinity for serotonin 5-hydroxytryptamine (5-HT) 2 receptors; type: protein assay
[2] = molecular target: Sigma non-opioid intracellular receptor 1 (Mus musculus, UniProt O55242); experiment: In vitro binding affinity for the mouse sigma opioid receptor
Mus musculus = species on record: Mus musculus; experiment: Oral potency tested by using anti-mescaline test; type: functional
Method in brief: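 Mice; mescaline was given to evoke hallucinogen-type behaviour, and the test compound was dosed orally to antagonise it. Potency is the ED50 in mg/kg po. Some ED50s are the average of three measurements.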

Chain of Sigma non-opioid intracellular receptor 1 (O55242 whole entry): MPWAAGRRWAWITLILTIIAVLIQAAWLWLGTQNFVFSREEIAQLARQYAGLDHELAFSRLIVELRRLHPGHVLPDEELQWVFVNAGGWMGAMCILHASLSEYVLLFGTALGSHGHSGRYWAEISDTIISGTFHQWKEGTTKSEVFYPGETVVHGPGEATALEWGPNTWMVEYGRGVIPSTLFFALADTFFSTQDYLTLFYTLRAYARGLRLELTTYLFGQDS
Chain of D(2) dopamine receptor (P61168 whole entry): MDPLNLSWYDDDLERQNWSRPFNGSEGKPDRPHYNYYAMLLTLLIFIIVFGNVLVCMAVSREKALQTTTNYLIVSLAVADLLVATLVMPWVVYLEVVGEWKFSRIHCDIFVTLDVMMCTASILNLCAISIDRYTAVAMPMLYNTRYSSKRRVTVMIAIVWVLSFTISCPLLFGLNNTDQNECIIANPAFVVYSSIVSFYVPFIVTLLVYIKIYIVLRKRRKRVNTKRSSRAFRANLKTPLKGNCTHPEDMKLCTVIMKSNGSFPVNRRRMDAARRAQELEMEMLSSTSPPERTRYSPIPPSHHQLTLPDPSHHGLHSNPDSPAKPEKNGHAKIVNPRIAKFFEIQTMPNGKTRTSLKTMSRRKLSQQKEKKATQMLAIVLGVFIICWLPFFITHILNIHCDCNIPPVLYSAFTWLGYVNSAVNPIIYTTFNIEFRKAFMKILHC

Row | SMILES | IC50 (D(2) dopamine receptor) | Ki [1] | Ki [2] | ED50 (Mus musculus)
1 | COc1ccc(C(=O)CC2CCN(Cc3ccccc3)CC2)cc1 | 6070 nM | 313 nM | 4 nM | > 30 mg/kg
2 | COc1ccc(-c2ccc(OCC3CCN(CC4CC4)CC3)cc2)cc1 | 7220 nM | – | 218 nM | –
3 | O=C(CCCN1CCC(C(=O)Cc2ccc(F)cc2)CC1)c1ccc(F)cc1 | – | 17 nM | 40 nM | 1.9 mg/kg
4 | O=C(CC1CCCCN1Cc1ccccc1)c1ccc(F)cc1.O=C(O)/C=C\C(=O)O (configuration not stated) | 3340 nM | – | 37 nM | 4.3 mg/kg
5 | CSc1ccc(C(O)CC2CCN(Cc3ccccc3)CC2)cc1 (configuration not stated) | 7630 nM | > 100 nM | 10 nM | > 30 mg/kg
6 | O.OC(Cc1ccc(F)cc1)C1CCN(CCCc2ccccc2)CC1 (configuration not stated) | 1700 nM | 41 nM | 7 nM | –
7 | CC(O)c1ccc(OCC2CCN(CC3CC3)CC2)cc1 (configuration not stated) | > 10000 nM | – | 98 nM | –
8 | O=C(CC1CCCN(CC2CC2)C1)c1ccc(F)cc1 (configuration not stated) | 185 nM | – | 17 nM | 1.3 mg/kg
9 | O=C(CC1CCCN(Cc2ccccc2)C1)c1ccc(F)cc1 (configuration not stated) | 34 nM | – | 14 nM | 1.1 mg/kg
10 | Nc1ccc(C(=O)CC2CCN(CC3CC3)CC2)cc1.O | > 10000 nM | – | 146 nM | 10 mg/kg
11 | OC(CC1CCN(CCC2CC2)CC1)c1ccc(F)cc1 (configuration not stated) | > 10000 nM | – | 155 nM | –
12 | c1cc(OCC2CCN(CC3CC3)CC2)ccn1 | > 10000 nM | – | 175 nM | –
13 | O=C(Cc1ccc(F)cc1)CC1CCN(Cc2ccccc2)CC1.O=C(O)/C=C\C(=O)O | 1100 nM | 316 nM | 3 nM | > 30 mg/kg
14 | O=C(CC1CCN(CCc2ccc(F)cc2)CC1)c1ccc(F)cc1 | 57 nM | 10 nM | 7 nM | 0.13 mg/kg
15 | COc1ccc(CN2CCC(COc3ccc(F)cc3)CC2)cc1.O.O=C(O)/C=C\C(=O)O | 1340 nM | – | 30 nM | 6.5 mg/kg
16 | O=C(CC1CCN(Cc2ccccc2)CC1)c1ccc(-c2ccccc2)cc1 | 3010 nM | > 100 nM | 33 nM | 30 mg/kg
17 | CC(=O)c1ccc(OCC2CCN(CC3CC3)CC2)cc1 | 539 nM | > 1000 nM | 9 nM | > 30 mg/kg
18 | [O-][S+](CC1CCN(CCC2CC2)CC1)c1ccc(F)cc1 (configuration not stated) | > 10000 nM | – | 310 nM | –
19 | CN(C)S(=O)(=O)c1ccc(OCC2CCN(CC3CC3)CC2)cc1 | – | – | > 10000 nM | –
20 | O.c1ccc(CN2CCC(COc3ccc4ccccc4c3)CC2)cc1 | 1020 nM | 173 nM | 6 nM | > 30 mg/kg
21 | Cl.Fc1ccc(OCC2CCN(CC3CC3)CC2)cc1F | 2840 nM | 41 nM | 2 nM | 4.5 mg/kg
22 | c1cnc(OCC2CCN(CC3CC3)CC2)nc1 | 4440 nM | – | 347 nM | –
23 | Cl.c1ccc(OCC2CCN(CC3CC3)CC2)nc1 | 4670 nM | 1378 nM | 44 nM | > 30 mg/kg
24 | Cl.Fc1ccc(OCCC2CCN(Cc3ccccc3)CC2)cc1.O | 114 nM | < 100 nM | 4 nM | 16 mg/kg
25 | Cl.Fc1ccc(COCC2CCN(Cc3ccc(OCc4ccccc4)cc3)CC2)cc1 | 773 nM | < 100 nM | 27 nM | < 30 mg/kg
26 | CSc1ccc(OCC2CCN(CC3CC3)CC2)cc1.Cl | 1980 nM | 114 nM | 7 nM | > 30 mg/kg
27 | Fc1ccc(COCC2CCN(CCCc3ccccc3)CC2)cc1 | > 10000 nM | – | 304 nM | –
28 | COc1ccc(OCC2CCN(CC3CC3)CC2)cc1.Cl.O | > 10000 nM | > 100 nM | 18 nM | > 30 mg/kg
29 | COC(=O)c1ccc(CN2CCC(COCc3ccc(F)cc3)CC2)cc1.Cl | 1980 nM | 313 nM | 7 nM | > 10 mg/kg
